Among the data in ChEMBL document CHEMBL1126866, “TSAO analogues. 3. Synthesis and anti-HIV-1 activity of 2',5'-bis-O-(tert-butyldimethylsilyl)-beta-D-ribofuranosyl 3'-spiro-5''-(4''-amino-1'',2''-oxathiole 2'',2''-dioxide) purine and purine-modified nucleosides” (J Med Chem, 1993) are EC50, CC50 and Selectivity index values, retold here.

As a reminder, the EC50 is the concentration that produces a half-maximal response. A lower EC50 goes with a more potent agent. In general, CC50 refers to the concentration that lowers cell viability or growth by half. The low end stands for harm at low concentration, the high end for better tolerance by the cells.

SMILES strings stand for the structures.

Assay [1] can be described thus: Effective concentration required to inhibit HIV-1 induced cytopathicity in MT-4 cells. The assay is classed as functional, cell-based. The conditions noted are these: Human immunodeficiency virus 1, MT4. In outline:
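MT-4 cells (5×10^5 cells/mL) were infected with HIV-1 at 100 CCID50 per mL of cell suspension and incubated with serial compound dilutions for 5 days. Viable cells were counted by trypan blue staining. EC50 = concentration reducing virus-induced loss of viable MT-4 cells by 50%.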

The subject of assay [2] is Human immunodeficiency virus 2. The assay is described as follows: Effective concentration required to inhibit HIV-2 induced cytopathicity in MT-4 cells. Type of assay: functional, organism-based. As to conditions: Human immunodeficiency virus 2, MT4.
The subject of a further assay is MT4. The assay is described as follows: Cytotoxic concentration required to inhibit the viability of MT-4 cells. Type of assay: functional. As to conditions: Homo sapiens. The method, boiled down:
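Mock-infected MT-4 cells (5×10^5 cells/mL) were cultured with serial dilutions of test compound for 5 days. Viable cells were counted by trypan blue staining. CC50 = concentration reducing the number of viable mock-infected MT-4 cells by 50%.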

Assay [3] has as its system Human immunodeficiency virus 1. The assay is described as follows: Selectivity index expressed as the ratio of CC50/EC50 of MT-4 cell lines.
Another assay deals with CCRF-CEM. The assay is described as follows: Effective concentration required to inhibit HIV- induced giant cell formation in CEM cells. Type of assay: functional, cell-based. As to conditions: Homo sapiens. In outline: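 CEM cells (5×10^5 cells/mL) were infected with HIV-1 at 100 CCID50 per mL of cell suspension and mixed with compound dilutions. Syncytia were scored microscopically after 4 days. EC50 = concentration reducing syncytium number by 50%.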

For `CC(C)(C)[Si](C)(C)OC[C@H]1O[C@@H](n2cnc3c(N)ncnc32)[C@H](O[Si](C)(C)C(C)(C)C)[C@@]12OS(=O)(=O)C=C2N`, the EC50 in assay [1] and in assay [2] was greater than 2.7 µM throughout. Moreover, in the assay with MT4, the CC50 came to 7.3 µM. Further, the Selectivity index in assay [3] is listed as less than 2.7.

For `CC(C)(C)[Si](C)(C)OC[C@H]1O[C@@H](n2cnc3ncn([C@@H]4O[C@H](CO[Si](C)(C)C(C)(C)C)[C@@]5(OS(=O)(=O)C=C5N)[C@H]4O[Si](C)(C)C(C)(C)C)c3c2=O)[C@H](O[Si](C)(C)C(C)(C)C)[C@]12OS(=O)(=O)C=C2N`, the EC50 in assay [1] and in assay [2] was greater than 150 µM each time. In addition, the half-maximal cytotoxic concentration (CC50) in the assay on MT4 is greater than 150 µM. Further, in assay [3], the Selectivity index is given as less than 1.

On to `COc1ncnc2c1ncn2[C@@H]1O[C@H](CO[Si](C)(C)C(C)(C)C)[C@@]2(OS(=O)(=O)C=C2N)[C@H]1O[Si](C)(C)C(C)(C)C`, for which the values for the EC50 (in the assay with CCRF-CEM; in assay [1]; in assay [2]) were 0.469 µM, 0.141 µM and greater than 30 µM, respectively. Moreover, half-maximal cytotoxicity in the assay on MT4 (CC50) was put at 21 µM. Besides, the Selectivity index in assay [3] turned out to be 149.

With `CC(C)(C)[Si](C)(C)OC[C@H]1O[C@@H](n2cnc3c(N)ncnc32)[C@H](O[Si](C)(C)C(C)(C)C)[C@]12OS(=O)(=O)C=C2N`, the concentration giving a half-maximal response (EC50) in assay [1] was 0.278 µM; in assay [2] it was greater than 14 µM. This molecule yielded a CC50 with MT4 of 13 µM. The Selectivity index in assay [3] was 47.

Regarding `COc1ccc(C(Nc2ncnc3c2ncn3[C@@H]2O[C@H](CO[Si](C)(C)C(C)(C)C)[C@@]3(OS(=O)(=O)C=C3N)[C@H]2O[Si](C)(C)C(C)(C)C)(c2ccccc2)c2ccccc2)cc1`, the EC50 in assay [1] and in assay [2] was greater than 100 µM throughout. In addition, the CC50 in the assay on MT4 stood at 192 µM. Also, the Selectivity index in assay [3] is given as less than 1.9.

In the case of `CCn1cnc2ncn([C@@H]3O[C@H](CO[Si](C)(C)C(C)(C)C)[C@@]4(OS(=O)(=O)C=C4N)[C@H]3O[Si](C)(C)C(C)(C)C)c2c1=O`, the EC50 was 0.172 µM in the assay on CCRF-CEM, 0.604 µM in assay [1] and greater than 150 µM in assay [2]. This molecule came in with a CC50 in the assay on MT4 greater than 150 µM. For the same molecule, in assay [3], the Selectivity index is greater than 248.

Regarding `CNc1ncnc2c1ncn2[C@@H]1O[C@H](CO[Si](C)(C)C(C)(C)C)[C@@]2(OS(=O)(=O)C=C2N)[C@H]1O[Si](C)(C)C(C)(C)C`, the concentration for a half-maximal effect (EC50) in the assay with CCRF-CEM is 0.161 µM; in assay [1] it was 0.146 µM; in assay [2], greater than 7 µM. In the assay with MT4, this molecule registered a CC50 of 14 µM. The Selectivity index in assay [3] is reported as 96.

For the molecule `CN(C)c1ncnc2c1ncn2[C@@H]1O[C@H](CO[Si](C)(C)C(C)(C)C)[C@@]2(OS(=O)(=O)C=C2N)[C@H]1O[Si](C)(C)C(C)(C)C`, the concentration for a half-maximal effect (EC50) in the assay on CCRF-CEM is 0.646 µM; in assay [1], 0.389 µM; in assay [2], greater than 30 µM. This molecule returned a CC50 in the assay on MT4 of 15 µM. Besides, the Selectivity index in assay [3] turned out to be 39.

As for `CC(C)(C)[Si](C)(C)OC[C@H]1O[C@@H](n2cnc3ncnc(O)c32)[C@H](O[Si](C)(C)C(C)(C)C)[C@]12OS(=O)(=O)C=C2N`, the EC50 in assay [1] was 0.173 µM; in assay [2], greater than 7 µM. Moreover, the cytotoxic concentration (CC50) in the assay with MT4 came to 15 µM. Besides, the Selectivity index in assay [3] turned out to be 86.

On to `CC(C)(C)[Si](C)(C)OC[C@H]1O[C@@H](n2cnc3ccccc32)[C@H](O[Si](C)(C)C(C)(C)C)[C@]12OS(=O)(=O)C=C2N`, for which the half-maximal effective concentration (EC50) in assay [1] is 3.1 µM; in assay [2] it was greater than 7 µM. Further, half-maximal cytotoxicity in the assay on MT4 (CC50) was put at 15 µM. Moreover, the Selectivity index in assay [3] is on record as 4.8.

`CC(C)(C)[Si](C)(C)OC[C@H]1O[C@@H](n2cnc3c(O)ncnc32)[C@H](O[Si](C)(C)C(C)(C)C)[C@]12OS(=O)(=O)C=C2N`: the concentration for a half-maximal effect (EC50) in assay [1] is 0.158 µM; in assay [2], greater than 7 µM. Besides, half-maximal cytotoxicity with MT4 (CC50) was put at 14 µM. In assay [3], the Selectivity index turned out to be 89.

For the molecule `CC(C)(C)[Si](C)(C)OC[C@H]1O[C@@H](n2cnc3[nH]c(=O)[nH]c(=O)c32)[C@H](O[Si](C)(C)C(C)(C)C)[C@]12OS(=O)(=O)C=C2N`, the results for the EC50 (with CCRF-CEM; in assay [1]; in assay [2]) were 0.126 µM, 0.358 µM and greater than 7 µM, respectively. In addition, in the assay with MT4, it took 13 µM to reach half-maximal cytotoxicity (CC50). Also, in assay [3], the Selectivity index was determined as 36.

Turning to `Cn1cnc2ncn([C@@H]3O[C@H](CO[Si](C)(C)C(C)(C)C)[C@@]4(OS(=O)(=O)C=C4N)[C@H]3O[Si](C)(C)C(C)(C)C)c2c1=O`, the EC50 in the assay on CCRF-CEM was 0.067 µM; in assay [1], 0.201 µM; in assay [2], greater than 100 µM. Moreover, in the assay with MT4, the cytotoxic concentration (CC50) was determined as 156 µM. Besides, the Selectivity index in assay [3] was 776.

Consider `CC(C)(C)[Si](C)(C)OC[C@H]1O[C@@H](n2cnc3cncnc32)[C@H](O[Si](C)(C)C(C)(C)C)[C@]12OS(=O)(=O)C=C2N`, for which the results for the EC50 (with CCRF-CEM; in assay [1]; in assay [2]) were 0.074 µM, 0.177 µM and greater than 7 µM, respectively. It took 13 µM to reach half-maximal cytotoxicity in the assay on MT4 (CC50). Moreover, the Selectivity index in assay [3] was 73.

As to `COc1ccc(C(Nc2ncnc3c2ncn3[C@@H]2O[C@H](CO[Si](C)(C)C(C)(C)C)[C@]3(OS(=O)(=O)C=C3N)[C@H]2O[Si](C)(C)C(C)(C)C)(c2ccccc2)c2ccccc2)cc1`, the concentration for a half-maximal effect (EC50) in assay [1] and in assay [2] was greater than 100 µM each time. In the assay with MT4, this molecule gave a CC50 of 191 µM. Further, in assay [3], the Selectivity index is less than 1.9.

On to `CC(C)(C)[Si](C)(C)OC[C@H]1O[C@@H](n2c(=O)[nH]c(=O)c3[nH]cnc32)[C@H](O[Si](C)(C)C(C)(C)C)[C@]12OS(=O)(=O)C=C2N`, for which the EC50 in the assay with CCRF-CEM is 2.3 µM; in assay [1] it was 2.7 µM; in assay [2], greater than 7 µM. The molecule also came in with a cytotoxic concentration (CC50) in the assay with MT4 of 14 µM. The Selectivity index in assay [3] is 5.2.

Regarding `Cn1cnc2c(ncn2[C@@H]2O[C@H](CO[Si](C)(C)C(C)(C)C)[C@@]3(OS(=O)(=O)C=C3N)[C@H]2O[Si](C)(C)C(C)(C)C)c1=O`, the EC50 with CCRF-CEM is 0.101 µM; in assay [1] it was 0.514 µM; in assay [2], greater than 150 µM. The molecule further registered a CC50 with MT4 greater than 150 µM. For the same molecule, the Selectivity index in assay [3] was greater than 292.
